Results from ChEMBL document CHEMBL1155278, “3,4-Diaryl-isoxazoles and -imidazoles as potent dual inhibitors of p38alpha mitogen activated protein kinase and casein kinase 1delta” (J Med Chem, 2009).

How the values were obtained:
[1] = target: T1, Serine/threonine-protein kinase TBK1 (Homo sapiens) (UniProt Q9UHD2); assay: Inhibition of TBK1 assessed as residual activity at 10 uM by Cherenkov counting relative to control in presence of 50 uM ATP
T1 sequence (whole entry): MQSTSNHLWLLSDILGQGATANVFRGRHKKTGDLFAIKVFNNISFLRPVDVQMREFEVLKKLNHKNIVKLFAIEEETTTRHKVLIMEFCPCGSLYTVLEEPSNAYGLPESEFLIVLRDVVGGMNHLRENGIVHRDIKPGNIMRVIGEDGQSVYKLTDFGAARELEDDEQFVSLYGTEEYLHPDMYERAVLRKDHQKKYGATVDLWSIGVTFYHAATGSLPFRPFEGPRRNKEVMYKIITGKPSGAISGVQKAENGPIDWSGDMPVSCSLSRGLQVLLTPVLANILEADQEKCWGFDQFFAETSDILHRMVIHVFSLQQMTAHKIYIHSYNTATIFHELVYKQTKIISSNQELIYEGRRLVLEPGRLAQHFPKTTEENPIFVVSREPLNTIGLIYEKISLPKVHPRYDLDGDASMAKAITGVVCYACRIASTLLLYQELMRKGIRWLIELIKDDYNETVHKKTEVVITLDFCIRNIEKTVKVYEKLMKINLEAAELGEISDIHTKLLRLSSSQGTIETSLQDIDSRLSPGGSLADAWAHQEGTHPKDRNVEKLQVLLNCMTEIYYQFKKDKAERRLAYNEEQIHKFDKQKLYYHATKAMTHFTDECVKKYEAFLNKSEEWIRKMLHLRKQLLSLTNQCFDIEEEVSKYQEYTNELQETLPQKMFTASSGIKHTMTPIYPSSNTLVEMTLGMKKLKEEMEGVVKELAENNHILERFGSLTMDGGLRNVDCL
In short: (§1)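 Single-concentration profiling at 10 μM in a 78-kinase panel. Kinase activity is expressed as a percentage of control assays run without compound.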

[2] = target: Tyrosine-protein kinase Yes (Homo sapiens) (UniProt P07947); assay: Inhibition of YES1 assessed as residual activity at 10 uM by Cherenkov counting relative to control in presence of 20 uM ATP; in short: as §1
[3] = target: MAP kinase-interacting serine/threonine-protein kinase 1 (Homo sapiens) (UniProt Q9BUB5); assay: Inhibition of MNK1 assessed as residual activity at 10 uM by Cherenkov counting relative to control in presence of 50 uM ATP
[4] = target: 3-phosphoinositide-dependent protein kinase 1 (Homo sapiens) (UniProt O15530); assay: Inhibition of PDK1 assessed as residual activity at 10 uM by Cherenkov counting relative to control in presence of 20 uM ATP
[5] = target: T2, Serine/threonine-protein kinase Chk1 (Homo sapiens) (UniProt O14757); assay: Inhibition of CHK1 assessed as residual activity at 10 uM by Cherenkov counting relative to control in presence of 20 uM ATP
T2 sequence (whole entry): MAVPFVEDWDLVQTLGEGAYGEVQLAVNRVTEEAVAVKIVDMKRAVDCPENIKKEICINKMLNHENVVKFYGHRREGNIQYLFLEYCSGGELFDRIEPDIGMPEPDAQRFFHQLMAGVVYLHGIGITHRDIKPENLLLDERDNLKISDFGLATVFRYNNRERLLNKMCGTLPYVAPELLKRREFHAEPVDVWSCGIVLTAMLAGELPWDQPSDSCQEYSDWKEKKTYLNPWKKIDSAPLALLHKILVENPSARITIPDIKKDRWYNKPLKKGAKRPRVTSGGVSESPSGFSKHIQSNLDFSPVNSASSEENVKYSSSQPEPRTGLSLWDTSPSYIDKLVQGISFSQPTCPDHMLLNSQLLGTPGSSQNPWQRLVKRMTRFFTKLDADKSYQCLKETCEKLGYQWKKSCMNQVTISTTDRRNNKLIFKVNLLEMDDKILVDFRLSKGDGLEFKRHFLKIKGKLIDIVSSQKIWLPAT
In short: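 Single-point profiling at 10 µM in a panel of 78 protein kinases. Kinase activity is expressed as a percentage relative to control assays without compound.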

[6] = target: T3, Casein kinase I isoform delta (Homo sapiens, UniProt P48730); assay: Inhibition of CK1delta assessed as residual activity at 10 uM by Cherenkov counting relative to control in presence of 20 uM ATP
In short: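 CK1δ tested within a 78-protein-kinase panel with compound at 10 µM. Activity is expressed as a percentage of kinase activity relative to control assays run without compound.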

[7] = target: Mitogen-activated protein kinase 8 (Homo sapiens) (UniProt P45983); assay: Inhibition of JNK1 assessed as residual activity at 0.1 uM by Cherenkov counting relative to control in presence of 20 uM ATP
In short: (§2)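 Single-concentration selectivity screen at 0.1 μM against a panel of 76 protein kinases. Each kinase was run at an ATP level approximating its Km for ATP. Output is mean residual activity as % of the control assay without compound, n = 3 ± SD.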

[8] = target: Dual specificity tyrosine-phosphorylation-regulated kinase 1A (Homo sapiens) (UniProt Q13627); assay: Inhibition of DYRK1A assessed as residual activity at 0.1 uM by Cherenkov counting relative to control in presence of 50 uM ATP
In short: (§3)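 Single-concentration screen at 0.1 µM across a panel of 76 protein kinases. Each kinase was run at an ATP concentration approximating its ATP Km. Results are % mean residual activity versus control assays without compound (n = 3 ± SD).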

[9] = target: Maternal embryonic leucine zipper kinase (Homo sapiens) (UniProt Q14680); assay: Inhibition of MELK assessed as residual activity at 0.1 uM by Cherenkov counting relative to control in presence of 50 uM ATP; in short: as §2
[10] = target: Calcium/calmodulin-dependent protein kinase kinase 2 (Homo sapiens) (UniProt Q96RR4); assay: Inhibition of CAMKKbeta assessed as residual activity at 0.1 uM by Cherenkov counting relative to control; in short: as §3
[11] = target: Tyrosine-protein kinase SYK (Homo sapiens) (UniProt P43405); assay: Inhibition of SYK assessed as residual activity at 0.1 uM by Cherenkov counting relative to control in presence of 20 uM ATP
In short: (§4)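 Single-concentration screen at 0.1 μM in a 76-kinase panel. ATP for each kinase was set near its Km for ATP. Residual activity is given as a percentage of control assays without compound, mean of n = 3 ± SD.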

[12] = target: Tyrosine-protein kinase Yes (Homo sapiens) (UniProt P07947); assay: Inhibition of YES1 assessed as residual activity at 0.1 uM by Cherenkov counting relative to control in presence of 20 uM ATP; in short: as §4
[13] = target: T3, Casein kinase I isoform delta; assay: Inhibition of CK1delta assessed as residual activity at 0.1 uM by Cherenkov counting relative to control in presence of 20 uM ATP
In short: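 CK1δ tested within a 76-protein-kinase panel with compound at 0.1 µM. ATP for each kinase was set near its Km for ATP. Read-out was residual activity as % of control assays without compound, given as mean ± SD, n = 3.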

[14] = target: Serine/threonine-protein kinase PAK 5 (Homo sapiens) (UniProt Q9P286); assay: Inhibition of PAK5 assessed as residual activity at 0.1 uM by Cherenkov counting relative to control in presence of 20 uM ATP; in short: as §2
Serine/threonine-protein kinase PAK 5 (Homo sapiens), sequence (Q9P286 whole entry, looked up): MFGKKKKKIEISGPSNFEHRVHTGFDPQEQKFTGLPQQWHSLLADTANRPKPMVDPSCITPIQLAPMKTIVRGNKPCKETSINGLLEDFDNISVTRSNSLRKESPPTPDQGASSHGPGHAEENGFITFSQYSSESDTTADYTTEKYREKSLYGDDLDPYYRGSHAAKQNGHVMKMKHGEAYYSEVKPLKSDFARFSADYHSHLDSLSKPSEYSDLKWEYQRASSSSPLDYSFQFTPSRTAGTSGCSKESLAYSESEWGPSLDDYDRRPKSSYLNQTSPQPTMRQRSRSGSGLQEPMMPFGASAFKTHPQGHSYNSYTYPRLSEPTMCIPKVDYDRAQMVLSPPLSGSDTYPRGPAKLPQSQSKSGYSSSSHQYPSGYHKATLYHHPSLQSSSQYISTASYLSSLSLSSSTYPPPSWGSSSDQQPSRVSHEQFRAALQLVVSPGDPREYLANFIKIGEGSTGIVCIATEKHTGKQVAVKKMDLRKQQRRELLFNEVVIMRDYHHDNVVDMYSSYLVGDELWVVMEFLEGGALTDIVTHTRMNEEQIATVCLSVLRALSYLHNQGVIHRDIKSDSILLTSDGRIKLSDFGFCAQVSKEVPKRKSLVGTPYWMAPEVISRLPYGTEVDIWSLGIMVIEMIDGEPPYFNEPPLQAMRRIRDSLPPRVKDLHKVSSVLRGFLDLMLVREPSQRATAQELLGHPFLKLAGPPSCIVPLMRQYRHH

T3 sequence (P48730 whole entry, looked up, canonical isoform): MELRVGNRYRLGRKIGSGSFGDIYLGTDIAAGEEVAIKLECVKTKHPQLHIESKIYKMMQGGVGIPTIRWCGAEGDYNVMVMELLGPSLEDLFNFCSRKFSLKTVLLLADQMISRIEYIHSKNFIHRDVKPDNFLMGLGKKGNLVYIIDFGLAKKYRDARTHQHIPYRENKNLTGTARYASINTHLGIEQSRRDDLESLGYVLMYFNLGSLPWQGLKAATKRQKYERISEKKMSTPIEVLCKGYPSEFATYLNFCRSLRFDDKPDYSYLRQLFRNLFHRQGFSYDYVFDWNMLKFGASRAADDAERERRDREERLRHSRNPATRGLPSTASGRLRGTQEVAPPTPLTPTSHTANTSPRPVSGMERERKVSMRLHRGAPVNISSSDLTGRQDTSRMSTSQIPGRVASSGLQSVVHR
Tyrosine-protein kinase Yes (Homo sapiens), sequence (P07947 2-543 limits assumed): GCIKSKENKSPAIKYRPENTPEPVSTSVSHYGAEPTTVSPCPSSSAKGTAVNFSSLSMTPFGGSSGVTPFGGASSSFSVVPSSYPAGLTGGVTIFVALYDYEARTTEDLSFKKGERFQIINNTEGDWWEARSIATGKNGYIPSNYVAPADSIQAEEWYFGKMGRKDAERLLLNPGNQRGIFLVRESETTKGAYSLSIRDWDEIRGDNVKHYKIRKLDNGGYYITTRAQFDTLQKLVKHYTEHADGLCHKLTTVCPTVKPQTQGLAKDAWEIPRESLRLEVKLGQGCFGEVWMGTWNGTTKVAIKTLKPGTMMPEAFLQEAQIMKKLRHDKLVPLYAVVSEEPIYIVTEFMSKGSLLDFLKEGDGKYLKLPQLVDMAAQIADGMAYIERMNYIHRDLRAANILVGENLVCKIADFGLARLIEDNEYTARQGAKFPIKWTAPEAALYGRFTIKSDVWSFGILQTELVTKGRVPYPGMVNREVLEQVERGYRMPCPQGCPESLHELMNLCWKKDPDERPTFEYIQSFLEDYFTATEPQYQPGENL
MAP kinase-interacting serine/threonine-protein kinase 1 (Homo sapiens), sequence (Q9BUB5 whole entry, looked up): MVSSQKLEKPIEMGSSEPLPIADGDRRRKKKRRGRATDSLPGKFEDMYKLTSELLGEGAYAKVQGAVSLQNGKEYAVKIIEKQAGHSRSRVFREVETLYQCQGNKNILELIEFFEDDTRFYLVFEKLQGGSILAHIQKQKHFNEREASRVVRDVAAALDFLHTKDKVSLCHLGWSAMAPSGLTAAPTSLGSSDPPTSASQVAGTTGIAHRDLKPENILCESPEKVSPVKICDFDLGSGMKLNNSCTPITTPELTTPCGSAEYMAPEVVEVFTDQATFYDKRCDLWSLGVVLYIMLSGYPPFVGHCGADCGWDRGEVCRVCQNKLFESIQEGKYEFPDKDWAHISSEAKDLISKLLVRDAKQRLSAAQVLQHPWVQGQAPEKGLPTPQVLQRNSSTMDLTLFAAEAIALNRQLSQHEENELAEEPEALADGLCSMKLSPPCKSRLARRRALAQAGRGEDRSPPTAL
Calcium/calmodulin-dependent protein kinase kinase 2 (Homo sapiens), sequence (Q96RR4 2-588 limits assumed): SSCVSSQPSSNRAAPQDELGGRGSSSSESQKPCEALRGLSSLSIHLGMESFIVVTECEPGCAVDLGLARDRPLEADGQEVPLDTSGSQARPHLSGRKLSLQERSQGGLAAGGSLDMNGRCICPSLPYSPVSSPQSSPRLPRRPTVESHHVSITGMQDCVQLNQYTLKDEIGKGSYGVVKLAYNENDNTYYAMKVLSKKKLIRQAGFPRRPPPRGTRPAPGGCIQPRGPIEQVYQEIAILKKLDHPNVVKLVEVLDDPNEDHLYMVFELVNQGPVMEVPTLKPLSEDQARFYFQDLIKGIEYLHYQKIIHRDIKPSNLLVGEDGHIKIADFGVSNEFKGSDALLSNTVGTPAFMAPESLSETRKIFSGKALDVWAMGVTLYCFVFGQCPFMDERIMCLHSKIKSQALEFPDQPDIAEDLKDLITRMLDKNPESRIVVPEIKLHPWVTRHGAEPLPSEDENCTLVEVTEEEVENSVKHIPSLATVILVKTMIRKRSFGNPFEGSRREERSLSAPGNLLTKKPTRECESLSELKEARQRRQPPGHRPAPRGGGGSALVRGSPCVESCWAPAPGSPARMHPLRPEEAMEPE
3-phosphoinositide-dependent protein kinase 1 (Homo sapiens), sequence (O15530 whole entry, looked up): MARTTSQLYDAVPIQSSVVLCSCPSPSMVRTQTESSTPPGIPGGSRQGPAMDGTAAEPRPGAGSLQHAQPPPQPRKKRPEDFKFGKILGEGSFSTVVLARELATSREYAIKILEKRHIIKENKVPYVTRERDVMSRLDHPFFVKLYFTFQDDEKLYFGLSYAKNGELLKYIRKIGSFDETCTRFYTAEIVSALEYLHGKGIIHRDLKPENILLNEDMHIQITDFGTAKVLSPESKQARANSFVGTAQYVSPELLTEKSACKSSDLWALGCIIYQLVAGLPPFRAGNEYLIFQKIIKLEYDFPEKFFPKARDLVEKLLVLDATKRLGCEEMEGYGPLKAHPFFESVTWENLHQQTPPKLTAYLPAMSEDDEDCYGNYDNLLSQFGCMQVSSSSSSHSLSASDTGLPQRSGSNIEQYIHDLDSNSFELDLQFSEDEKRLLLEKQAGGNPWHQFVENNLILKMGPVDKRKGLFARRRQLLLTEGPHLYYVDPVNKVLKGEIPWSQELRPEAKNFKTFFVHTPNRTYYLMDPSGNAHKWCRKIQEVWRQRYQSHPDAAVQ
Mitogen-activated protein kinase 8 (Homo sapiens), sequence (P45983 whole entry): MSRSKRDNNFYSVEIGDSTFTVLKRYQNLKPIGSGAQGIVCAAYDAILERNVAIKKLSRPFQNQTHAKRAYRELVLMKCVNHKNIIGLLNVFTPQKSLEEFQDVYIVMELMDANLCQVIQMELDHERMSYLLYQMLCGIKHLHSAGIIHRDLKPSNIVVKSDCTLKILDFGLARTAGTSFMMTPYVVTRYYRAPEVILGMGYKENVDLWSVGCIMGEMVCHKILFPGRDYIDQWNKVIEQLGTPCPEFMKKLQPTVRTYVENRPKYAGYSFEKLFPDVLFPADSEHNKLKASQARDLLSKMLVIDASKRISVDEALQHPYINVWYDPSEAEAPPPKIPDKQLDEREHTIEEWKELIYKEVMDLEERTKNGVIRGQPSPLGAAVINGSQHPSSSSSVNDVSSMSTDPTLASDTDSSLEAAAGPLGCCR
Maternal embryonic leucine zipper kinase (Homo sapiens), sequence (Q14680 whole entry, looked up): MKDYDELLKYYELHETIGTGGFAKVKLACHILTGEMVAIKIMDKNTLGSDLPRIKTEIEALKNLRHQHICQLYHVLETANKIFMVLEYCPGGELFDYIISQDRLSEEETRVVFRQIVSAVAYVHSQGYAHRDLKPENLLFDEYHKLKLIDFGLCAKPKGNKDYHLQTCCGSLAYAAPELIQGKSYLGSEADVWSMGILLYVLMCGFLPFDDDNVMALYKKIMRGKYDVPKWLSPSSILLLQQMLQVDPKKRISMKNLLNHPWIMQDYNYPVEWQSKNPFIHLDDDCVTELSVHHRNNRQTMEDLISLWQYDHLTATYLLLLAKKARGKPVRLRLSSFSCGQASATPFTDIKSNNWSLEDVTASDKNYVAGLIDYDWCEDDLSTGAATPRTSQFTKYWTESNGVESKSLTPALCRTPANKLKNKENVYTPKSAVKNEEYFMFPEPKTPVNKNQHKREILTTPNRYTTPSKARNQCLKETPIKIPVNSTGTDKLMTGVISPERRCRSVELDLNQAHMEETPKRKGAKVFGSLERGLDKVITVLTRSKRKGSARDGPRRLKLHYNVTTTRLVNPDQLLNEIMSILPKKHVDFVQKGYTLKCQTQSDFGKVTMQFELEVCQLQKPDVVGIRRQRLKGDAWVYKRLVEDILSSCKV

Structure (SMILES) | Activity [1] | Activity [2] | Activity [3] | Activity [4] | Activity [5] | Activity [6] | Activity [7] | Activity [8] | Activity [9] | Activity [10] | Activity [11] | Activity [12] | Activity [13] | Activity [14]
CC(C)c1onc(-c2ccc(F)cc2)c1-c1ccncc1 | 90% | 82% | 96% | 82% | 91% | 6% | – | – | – | – | – | – | – | –
COc1ccc(/C=C/C(=O)Nc2cc(-c3[nH]c([S+](C)[O-])nc3-c3ccc(F)cc3)ccn2)c(OC)c1 (stereo not drawn) | – | – | – | – | – | – | 53% | 86% | 92% | 92% | 86% | 14% | 18% | 105%
COc1ccc(/C=C/C(=O)Nc2cc(-c3[nH]c(SC)nc3-c3ccc(F)cc3)ccn2)c(OC)c1 | – | – | – | – | – | – | 90% | 78% | 81% | 88% | 86% | 24% | 10% | 94%
CC(C)c1noc(-c2ccc(F)cc2)c1-c1ccncc1 | 80% | 101% | 89% | 85% | 102% | 55% | – | – | – | – | – | – | – | –
